Published values gathered from unrelated publications.
Lines come from different studies, so protocols differ.
Target: Mu-type opioid receptor (OPRM1, Homo sapiens, UniProt P35372)

Compound | test | conditions | quantity | value
Cc1ccc(CNC(=O)CNC(=O)[C@@H]2Cc3ccccc3CN2C(=O)[C@@H](N)Cc2c(C)cc(O)cc2C)cc1 | ligand displacement, radioligand | cell membranes | Ki | 3.7 nM
CN[C@]1(c2ccccc2Cl)CCCCC1=O | ligand displacement, radioligand | – | Ki | 3000 nM
Oc1ccc2c3c1O[C@H]1c4ncc(-c5ccccc5)cc4C[C@@]4(OCCCc5cccnc5)[C@@H](C2)N(CC2CC2)CC[C@]314 | cell-free assay | – | Ki | 3.96 nM
CCCCCCCCC[C@@H]1CC(=O)NCC(=O)N[C@H](Cc2ccc(O)cc2)C(=O)NCC(=O)N[C@@H](Cc2ccccc2)C(=O)O1 | ligand displacement, radioligand | – | IC50 | 16000 nM
Cc1cc(O)cc(C)c1C[C@H](N)C(=O)N1Cc2ccccc2C[C@H]1C(=O)NCC(=O)NCc1ccc(Cl)cc1 | ligand displacement, radioligand | cell membranes | Ki | 2.9 nM
CC(CCc1ccc(O)cc1)NCCc1ccc(O)c(O)c1 (stereo not shown) | ligand displacement, radioligand | – | IC50 | 1660 nM
CC(=O)Nc1ccccc1-c1cnc2c(c1)C[C@@]1(OCCCc3ccccc3)[C@H]3Cc4ccc(O)c5c4[C@@]1(CCN3CC1CC1)[C@H]2O5 | cell-free assay | – | Ki | 141 nM
CC(NCCc1ccc(O)cc1)C(O)c1ccc(O)cc1 (stereo not shown) | ligand displacement | – | IC50 | 9180 nM
CCCO[C@@]12Cc3cc(-c4ccccc4)cnc3[C@@H]3Oc4c(O)ccc5c4[C@@]31CCN(CC1CC1)[C@@H]2C5 | cell-free assay | – | Ki | 499 nM
COc1ncccc1-c1cnn2ccc(N3CCN(C(=O)OC(C)C)CC3)nc12 | cell-free assay | – | IC50 | > 30000 nM
Cc1cc(O)cc(C)c1C[C@H](N)C(=O)N1Cc2ccccc2C[C@H]1C(=O)NCC(=O)NCc1ccc([N+](=O)[O-])cc1 | ligand displacement, radioligand | cell membranes | Ki | 4.5 nM
CC(Cc1ccccc1)NCCC(c1ccccc1)c1ccccc1 (stereo not shown) | ligand displacement, radioligand | – | IC50 | 1800 nM
c1ccc([C@]2(CCN[C@H]3CCOc4ccccc43)CCOC3(CCCC3)C2)nc1 | cAMP, agonist, luciferase | – | EC50 | 1.6 nM
